The source of these data is ChEMBL document CHEMBL3872226, “Evaluation of selected 3D virtual screening tools for the prospective identification of peroxisome proliferator-activated receptor (PPAR) γ partial agonists” (Eur J Med Chem, 2016).

The structures appear in SMILES notation.

Test [1] concerns the target T1, Peroxisome proliferator-activated receptor gamma (Homo sapiens) (UniProt P37231).
T1 sequence (whole entry): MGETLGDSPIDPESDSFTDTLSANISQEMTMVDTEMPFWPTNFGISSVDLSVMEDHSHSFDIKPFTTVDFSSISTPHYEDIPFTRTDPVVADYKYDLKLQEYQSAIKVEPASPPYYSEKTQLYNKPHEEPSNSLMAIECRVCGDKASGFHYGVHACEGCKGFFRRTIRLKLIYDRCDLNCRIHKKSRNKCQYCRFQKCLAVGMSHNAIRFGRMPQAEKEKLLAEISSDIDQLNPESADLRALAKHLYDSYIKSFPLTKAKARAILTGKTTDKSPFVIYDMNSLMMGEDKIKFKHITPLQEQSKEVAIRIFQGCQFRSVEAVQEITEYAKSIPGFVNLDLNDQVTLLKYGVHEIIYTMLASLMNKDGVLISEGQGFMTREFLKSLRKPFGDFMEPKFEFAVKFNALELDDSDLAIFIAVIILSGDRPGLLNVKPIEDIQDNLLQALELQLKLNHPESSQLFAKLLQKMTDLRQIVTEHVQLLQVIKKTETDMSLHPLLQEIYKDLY
Kind of test: Transactivation of GAL4-fused human PPARgamma ligand binding domain expressed in African green monkey COS7 cells at 10 uM after 42 hrs by dual luciferase reporter gene assay relative to pioglitazone. Format: cell-based. The note with it: COS-7. The method in brief: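 COS-7 cells seeded at 10^4 cells/well in DMEM with 10% FCS, grown 24 h at 37 °C, 5% CO2. Transiently transfected in serum- and antibiotic-free medium with pGal5-TK-Luc (30 ng), pGal4-PPARγ-LBD (3 ng) and pRenilla-CMV (1 ng). Compounds or DMSO vehicle added after 4 h, triplicates; dual-luciferase read after 42 h. Activation relative to pioglitazone.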
A general note: A reporter such as luciferase makes a cellular process visible.

Test [2] has as its target T1, Peroxisome proliferator-activated receptor gamma (Homo sapiens). The test is described as follows: Displacement of Fluoromone from GST-tagged recombinant human PPARgamma ligand binding domain at 10 uM by LanthaScreen TR-FRET assay relative to pioglitazone. In outline: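 Recombinant GST-tagged PPARγ LBD incubated with terbium-labelled anti-GST antibody and fluorescein-labelled pan-PPAR agonist Fluoromone (5 nM), triplicates; DMSO negative control, pioglitazone and telmisartan positive controls. TR-FRET read as 520/495 nm emission ratio; compound autofluorescence subtracted as blank. Displacement expressed relative to pioglitazone.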
In general terms: In TR-FRET formats the signal depends on donor and acceptor labels being close together.

Test [3] concerns the target T2, Peroxisome proliferator-activated receptor gamma (Homo sapiens, UniProt P37231).
T2 sequence (P37231 whole entry): T1 sequence (whole entry)
Kind of test: Displacement of Fluoromone from GST-tagged recombinant human PPARgamma ligand binding domain by LanthaScreen TR-FRET assay.

The target of test [4] is T2, Peroxisome proliferator-activated receptor gamma. Kind of test: Transactivation of GAL4-fused human PPARgamma ligand binding domain expressed in African green monkey COS7 cells after 42 hrs by dual luciferase reporter gene assay. Type of test: cell-based, COS-7.

As for `O=C(CSCc1ccc(Cl)c(Cl)c1)c1ccc(OCc2ccc([N+](=O)[O-])cc2)cc1`, in test [1], the Activity stood at 11.1%.

In test [1], `Cc1ccc(S(=O)(=O)n2nc(C)c(Sc3nccn3C)c2C)cc1` came in with an Activity of 10.1%.

`Cc1cc(Oc2nc(NCCSC(C)(C)C)nc(Oc3cc(C)c(Cl)c(C)c3)n2)cc(C)c1Cl` showed an Activity in test [1] of 9%.

In the case of `O=S(=O)(Nc1ccc(Oc2ccc(OC(F)(F)F)cc2)cc1)c1cc(Cl)c(Cl)cc1Cl`, in test [2], the inhibition (usually the change of the read-out against control, counted positive when it falls) turned out to be 45%.

For `O=S(=O)(CS(=O)(=O)Oc1cc(Cl)cc(Cl)c1)Oc1cc(Cl)cc(Cl)c1`, the inhibition in test [2] turned out to be 48%.

Take `N#Cc1c(SCc2ccccc2)nc2c(c1/C=C\c1ccccc1)CCC2`: in test [1], the Activity came to 14.4%.

Consider `Cc1nc(CSc2nnc(-c3ccc(C(F)(F)F)cc3)n2Cc2ccco2)cs1`, for which the Activity in test [1] stood at 2.8%.

Regarding `Oc1c(O)c(CN2CCCCC2)c2ccccc2c1CN1CCCCC1`, the Activity in test [1] is 2.7%.

On to `O=C(O)c1cn(C2CCCCC2)c2ccccc2c1=O`, for which the Activity in test [1] came out at 12%.

As for `N#CC(/N=C/c1cc(Cl)cc(Cl)c1O)=C(C#N)/N=C/c1cc(Cl)cc(Cl)c1O`, the inhibition in test [2] was determined as 46%.

In the case of `CSc1nc(Sc2nnc(-c3cc(C(F)(F)F)cc(C(F)(F)F)c3)[nH]2)cc(Sc2nnc(-c3cc(C(F)(F)F)cc(C(F)(F)F)c3)[nH]2)n1`, the inhibition in test [2] stood at 76%. In addition, the EC50 (as a rule, the midpoint of the concentration-response curve) in test [3] is 5400 nM.

As for `CC(C)(CC(=O)O)CC(=O)N1CCCN(c2nccc(C(F)(F)F)n2)CC1`, the Activity in test [1] was 9.8%.

As to `O=S(=O)(Nc1cc(Cc2cc(NS(=O)(=O)c3ccccc3)cc(C(F)(F)F)c2)cc(C(F)(F)F)c1)c1ccccc1`, the EC50 in test [4] is 3400 nM; in test [3], 600 nM. Moreover, in test [2], the inhibition was determined as 99%. Besides, the Activity in test [1] turned out to be 23.7%.

As for `Cc1ccc(Sc2c(C(=O)O)cnc3c2c(C)nn3C)cc1`, in test [1], the Activity was found to be 7%.

On to `COc1cc2c(cc1OC)C(/C=C1\SC(C(=O)c3cccs3)=NN1c1ccc(C)cc1)=NCC2`, for which the inhibition in test [2] was found to be 42%.

`Cc1ccc(S(=O)(=O)Nc2ccc(Oc3cccnc3)nc2)cc1` registered an Activity in test [1] of 6%.

Consider `O=S(=O)(c1ccc(Cl)cc1)c1cnn(S(=O)(=O)c2ccc(Cl)cc2Cl)c1-c1ccc(Cl)cc1`, for which, in test [2], the inhibition stood at 80%. The EC50 in test [3] stood at 2100 nM.

`O=C(CSc1nnc(SCC(=O)NCCSCc2ccco2)s1)NCCSCc1ccco1` yielded an Activity in test [1] of 12.3%.

As for `Cc1nn(C)c(Cl)c1S(=O)(=O)Nc1ccc(Oc2ccc(F)cc2)cc1`, the Activity in test [1] was 3%.

`Cc1noc(C)c1-c1nc(CS(=O)(=O)Cc2ccc(Cl)cc2)no1`: the Activity in test [1] worked out at 12.8%.

As to `Cn1ccnc1SCc1nccn1Cc1ccc(Cl)cc1`, the Activity in test [1] came to 8.1%.

`COc1ccc(CCNc2ccc(C(F)(F)F)cc2/N=C/c2cc(Cl)cc(Cl)c2O)cc1OC`: the Activity in test [1] turned out to be 9.9%.

In the case of `O=C(CN1c2ccccc2Sc2ccccc21)NNC(=S)NCc1ccccc1`, the EC50 in test [4] was found to be 21700 nM; in test [3], 2800 nM. Moreover, the inhibition in test [2] came to 86%. The same compound came in with an Activity in test [1] of 41.9%.

On to `Cc1[nH]c2ccccc2c1SCc1nnc(SCc2ccccc2)n1C`, for which the Activity in test [1] came out at 9.8%.

In test [1], `COc1nc(-c2ccc(OCc3ccccc3)cc2OCc2ccc(F)cc2)cc(-c2ccc(C)cc2)c1C#N` yielded an Activity of 9.5%.

`COc1ccc(-c2cn3cccc(OCc4ccc(Cl)c(Cl)c4)c3n2)cc1`: the inhibition in test [2] was determined as 60%. Moreover, the EC50 in test [3] is 3100 nM.

With `CCCc1nc2c(C)cc(-c3nc4ccccc4n3C)cc2n1Cc1ccc(-c2ccccc2C(=O)O)cc1` [TELMISARTAN], the inhibition in test [2] was found to be 91%. The EC50 in test [3] worked out at 700 nM.

For `O=c1n(Cc2ccc(Cl)cc2Cl)c2ccccc2n1Cc1ccc(Cl)cc1Cl`, the Activity in test [1] was determined as 9.1%.

In test [1], `Cc1noc(C)c1-c1noc(CSCc2ccc(Cl)cc2)n1` yielded an Activity of 8.4%.

As for `Cc1c(NS(=O)(=O)c2ccc(S(=O)(=O)c3ccccc3)s2)c(=O)n(-c2ccccc2)n1C`, the Activity in test [1] amounted to 7.8%.
